Experiment [1] concerns Salmonella. Put plainly: Inhibition zone diameter against aerobic organism Salmonella strain 826.
The next experiment deals with Klebsiella. As to the kind of experiment: Inhibition zone diameter against aerobic organism Klebsiella species strain 2921.
Another experiment concerns Serratia marcescens. As to the kind of experiment: Inhibition zone diameter against aerobic organism Serratia marcescenes strain 2855.
In experiment [2] the test system is Staphylococcus aureus. Put plainly: Inhibition zone diameter against aerobic organism Staphylococcus aureus strain 2314.
In experiment [3] the test system is Pseudomonas aeruginosa. Put plainly: Inhibition zone diameter against aerobic organism Pseudomonas aeruginosa strain 3350.
A further experiment has as its system Streptococcus pyogenes. Put plainly: Inhibition zone diameter against aerobic organism Streptococcus pyogenes strain 2874.
The test system of experiment [4] is Staphylococcus aureus. As to the kind of experiment: Inhibition zone diameter against aerobic organism Staphylococcus aureus strain 2314. This is another data set of the same source.
Experiment [5] deals with Morganella morganii. Put plainly: Disk zone diameter (25 ug/disk) against aerobic organism Morganella morganii strain 2834.
For a further experiment, the system named is Escherichia coli. Put plainly: MIC against aerobic organism Escherichia coli strain 2891. As to conditions: Escherichia coli; read-out: MIC. Type of experiment: functional. A digest of the protocol: (§1)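 Agar-dilution MIC in µg/mL against aerobic bacterial strains on tryptocase soy agar, with inoculum applied as spots. Most series used 10^5 cfu per spot, and a later series used 10^4 cfu per spot. In some tables, footnoted strains were instead tested on Mueller-Hinton or nutrient agar. β-Lactamase-producing strains are flagged.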

Another experiment has as its system Klebsiella aerogenes. Put plainly: Minimum inhibitory concentration against aerobic organism Enterobacter aerogenes strain 2828. Type of experiment: functional. In a few lines:
as §1

Another experiment has as its system Enterobacter cloacae. Put plainly: Minimum inhibitory concentration against aerobic organism Enterobacter cloacae strain 2646. Type of experiment: functional. As to conditions: Enterobacter cloacae; read-out: MIC. In a few lines:
as §1

A further experiment deals with Klebsiella pneumoniae. Put plainly: Minimum inhibitory concentration against aerobic organism Klebsiella pneumoniae strain 4005. Type of experiment: functional. In a few lines: as §1
Experiment [6] concerns Morganella morganii. Put plainly: Minimum inhibitory concentration against aerobic organism Morganella morganii strain 2833. As to conditions: Morganella morganii; read-out: MIC. Type of experiment: functional. A digest of the protocol:
as §1

For experiment [7], the system named is Pseudomonas aeruginosa. As to the kind of experiment: Minimum inhibitory concentration against aerobic organism Pseudomonas aeruginosa strain 2835. Type of experiment: functional. In a few lines: as §1
The next experiment has as its system Proteus mirabilis. As to the kind of experiment: Minimum inhibitory concentration against aerobic organism Proteus mirabilis strain 2830. Type of experiment: functional. Particulars: Proteus mirabilis; read-out: MIC. A digest of the protocol:
as §1

The next experiment has as its system Proteus vulgaris. Put plainly: Minimum inhibitory concentration against aerobic organism Proteus vulgaris strain 2829. Type of experiment: functional. Particulars: Proteus vulgaris; read-out: MIC. A digest of the protocol: as §1
Experiment [8] deals with Salmonella. Put plainly: Minimum inhibitory concentration against aerobic organism Salmonella strain 3860. Type of experiment: functional. A digest of the protocol: as §1
For experiment [9], the system named is Staphylococcus aureus. Put plainly: Minimum inhibitory concentration against aerobic organism Staphylococcus aureus strain 2865. Type of experiment: functional. In a few lines: as §1
For experiment [10], the system named is Staphylococcus aureus. Put plainly: Minimum inhibitory concentration against aerobic organism Staphylococcus aureus strain 2868. Type of experiment: functional. As to conditions: Staphylococcus aureus; read-out: MIC. A digest of the protocol:
as §1

A further experiment has as its system Enterococcus faecalis. As to the kind of experiment: Minimum inhibitory concentration against aerobic organism Streptococcus faecalis strain 2864. Type of experiment: functional. A digest of the protocol: as §1

Eight compounds from ChEMBL document CHEMBL1122046, “Quaternary heterocyclylamino beta-lactams: a generic alternative to the classical acylamino side chain” (1982) can be followed below.

Each structure is given as a SMILES string. Values after ≈ are worked out from the molar mass of the structure shown. Some results are limits rather than exact numbers.

In the case of `CC(O)[C@H]1C(=O)N2C(C(=O)O)=C(SCCNC3=NCCC3)C[C@H]12` (stereo not given in full), the zone diameter was 28 mm with Salmonella [1]; 24 mm with Klebsiella; 25.5 mm in the experiment with Serratia marcescens; 38 mm in the experiment with Staphylococcus aureus [2]; 25.5 mm in the experiment on Pseudomonas aeruginosa [3]; 40 mm in the experiment on Streptococcus pyogenes.

For `C[C@@H](O)[C@H]1C(=O)N2C(C(=O)O)=C(SCCNC=N)C[C@H]12` [IMIPENEM ANHYDROUS], the zone diameter in the experiment on Salmonella [1] amounted to 29.5 mm; in the experiment with Klebsiella, 26.5 mm; with Serratia marcescens, 24.5 mm; with Staphylococcus aureus [4], 42 mm; in the experiment with Pseudomonas aeruginosa [3], 31 mm; in the experiment with Streptococcus pyogenes, 43 mm. In the experiment on Morganella morganii [5], this compound gave a zone diameter of 27 mm.

With `O=C([O-])C1=C(CO)CS[C@@H]2[C@H](Nc3cc[n+](Cc4ccccc4)cc3)C(=O)N12`, the MIC (usually the smallest concentration in the dilution series that meets the test's criterion for growth inhibition) in the experiment with Escherichia coli is 0.5 µg/mL (≈ 1.26 µM); in the experiment with Klebsiella aerogenes, 128 µg/mL (≈ 322 µM); in the experiment on Enterobacter cloacae, 1 µg/mL (≈ 2.52 µM); with Klebsiella pneumoniae, greater than 128 µg/mL; in the experiment with Morganella morganii [6], greater than 128 µg/mL; in the experiment with Pseudomonas aeruginosa [7], greater than 128 µg/mL. Also, the minimum inhibitory concentration (MIC) with Proteus mirabilis was greater than 128 µg/mL; in the experiment on Proteus vulgaris, less than 0.06 µg/mL; against Salmonella [8], greater than 128 µg/mL; against Staphylococcus aureus [9], 0.5 µg/mL (≈ 1.26 µM); with Staphylococcus aureus [10], 16 µg/mL (≈ 40.3 µM); in the experiment with Enterococcus faecalis, greater than 128 µg/mL.

In the case of `CCO[n+]1ccc(N[C@@H]2C(=O)N3C(C(=O)[O-])=C(CSc4nnnn4C)CS[C@H]23)cc1`, the MIC in the experiment with Escherichia coli is 0.125 µg/mL (≈ 0.278 µM); in the experiment with Klebsiella aerogenes, 32 µg/mL (≈ 71.2 µM); in the experiment with Enterobacter cloacae, 1 µg/mL (≈ 2.22 µM); against Klebsiella pneumoniae, 128 µg/mL (≈ 285 µM); in the experiment with Morganella morganii [6], greater than 128 µg/mL; against Pseudomonas aeruginosa [7], greater than 128 µg/mL. Moreover, the MIC in the experiment with Proteus mirabilis is greater than 128 µg/mL; with Proteus vulgaris it was 0.25 µg/mL (≈ 0.556 µM); against Salmonella [8], 128 µg/mL (≈ 285 µM); in the experiment with Staphylococcus aureus [9], 8 µg/mL (≈ 17.8 µM); in the experiment with Staphylococcus aureus [10], greater than 128 µg/mL; against Enterococcus faecalis, greater than 128 µg/mL.

In the case of `CC(O)[C@H]1C(=O)N2C(C(=O)[O-])=C(SCCNc3cc[n+](C)cc3)C[C@H]12` (stereo not given in full), the zone diameter in the experiment with Salmonella [1] was found to be 28 mm; in the experiment with Klebsiella, 27 mm; in the experiment with Serratia marcescens, 26.5 mm; with Staphylococcus aureus [2], 42 mm; in the experiment with Pseudomonas aeruginosa [3] it was 24.5 mm; with Streptococcus pyogenes, 37.5 mm. This compound also showed a zone diameter in the experiment with Morganella morganii [5] of 26 mm.

As to `[N-]=[N+]=NCC1=C(C(=O)[O-])N2C(=O)[C@@H](Nc3cc[n+](Cc4ccccc4)cc3)[C@H]2SC1`, the MIC is 0.25 µg/mL (≈ 0.592 µM) in the experiment with Escherichia coli; 8 µg/mL (≈ 18.9 µM) in the experiment with Klebsiella aerogenes; 1 µg/mL (≈ 2.37 µM) in the experiment on Enterobacter cloacae; 64 µg/mL (≈ 151 µM) in the experiment with Klebsiella pneumoniae; greater than 128 µg/mL in the experiment on Morganella morganii [6]; greater than 128 µg/mL in the experiment with Pseudomonas aeruginosa [7]. Besides, the MIC in the experiment on Proteus mirabilis is greater than 128 µg/mL; in the experiment with Proteus vulgaris, less than 0.06 µg/mL; against Salmonella [8], 1 µg/mL (≈ 2.37 µM); against Staphylococcus aureus [9], 0.5 µg/mL (≈ 1.18 µM); in the experiment with Staphylococcus aureus [10], 2 µg/mL (≈ 4.73 µM); in the experiment on Enterococcus faecalis, greater than 128 µg/mL.

For `CC(=O)NCCSC1=C(C(=O)O)N2C(=O)[C@H](C(C)O)[C@H]2C1` (stereo not given in full), the zone diameter with Salmonella [1] came out at 30.5 mm; with Klebsiella, 28 mm; in the experiment with Serratia marcescens, 28 mm; with Staphylococcus aureus [4], 39 mm; with Pseudomonas aeruginosa [3], 10 mm; in the experiment on Streptococcus pyogenes, 37 mm. In the experiment on Morganella morganii [5], this compound returned a zone diameter of 28.5 mm.

As to `CC(O)[C@H]1C(=O)N2C(C(=O)[O-])=C(SCCNc3cccc[n+]3C)C[C@H]12` (stereo not given in full), the zone diameter is 27.5 mm in the experiment on Salmonella [1]; 26 mm with Klebsiella; 26 mm in the experiment with Serratia marcescens; 42.5 mm in the experiment with Staphylococcus aureus [2]; 17.5 mm with Pseudomonas aeruginosa [3]; 37 mm in the experiment with Streptococcus pyogenes. In addition, the zone diameter with Morganella morganii [5] was determined as 27 mm.
